Test system: MS2 coat protein
Assay: apparent Kd, MS2 coat protein; higher = weaker binding; RNA-MaP array; FMN 200 µM where present
Summary of the method: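 The apparent Kd comes from binding curves fitted cluster by cluster, filtered, and summarised as a median. Those curves followed SNAP-549-labelled MS2 coat protein from 0.7 or 1.5 nM, doubling to 3 µM, on Illumina sequencing-chip clusters where stalled E. coli RNA polymerase had transcribed the designs, without and then with constant ligand. The buffer was 100 mM Tris-HCl pH 7.5, 80 mM KCl, 4 mM MgCl2, BSA, DTT, yeast tRNA and Tween-20, and green signal was normalised to red-channel RNA signal and control-cluster median Fmax.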

[1] = designed as: OFF switch for flavin mononucleotide, no ligand
[2] = ligand present: flavin mononucleotide, designed as: OFF switch for flavin mononucleotide
[3] = designed as: ON switch for flavin mononucleotide, no ligand
[4] = ligand present: flavin mononucleotide, designed as: ON switch for flavin mononucleotide

Row | Sequence | apparent Kd [1] [nM] | apparent Kd [2] [nM] | apparent Kd [3] [nM] | apparent Kd [4] [nM]
1 | CGUAUACAUGAGGAUCACCCAUGUAAGGAUAUGCUUUAUUAUUAUUAUUAUUAUUGUUGCAGAAGGUACAUUGC | 19 | 17.7 | – | –
2 | UAUUUUGAAGUAGGAUAUCAACACACAUGAGGAUCACCCAUGUUAGAUGUGGAUGUUGUAUGUUAUGAGAAGGACUUCGAUUCG | 20.6 | 76.4 | – | –
3 | GGUGCUGUGUAGAAGGCAGAUCUGAUUCAGAUCUGAGGAUAUACAUGAGGAUCACCCAUGUUAAGCACCAGCACGAGAGUGCAA | 5.8 | 8.54 | – | –
4 | GGACCAUAUCAGGAUAUGACUAGCUUCGGCUAGUCAGAAGGGAUGACAUGAGGAUCACCCAUGUGAUCAGGUCC | 42.1 | 50.5 | – | –
5 | AUGGACGCAGGAUAUACAUGAGGAUCACCCAUGUGAGGUAGGUAAGUAGGAAGUGAAGGUAGAAGGGCGAGAGA | 67.2 | 95.3 | – | –
6 | UUGCAGUGCGGGUAGGAUAUGUAGGGUGGUACAUGAGGAUCACCCAUGUAUCCACCCUUCGACCGGCAGAAGGGCCUGUCACCGC | – | – | 15.2 | 14.8
7 | CCAGCGUAUGUGAGGAUAUGCUGGUCCUUGGAUCAGCAGAAGGCACAUGAGGAUCACCCAUGUGGAAUCGUUGG | 23.5 | 92.1 | – | –
8 | CUUGUGUGAGGAUAUGACAAUGGUAUCUUCGGAUACCAUUGUCAGAAGGUACAUGAGGAUCACCCAUGUAGAUC | 91 | 140 | – | –
9 | GCCCUCGCUGAGGAUAUUAUCUGGUUCGAUUGAUAAGAAGGCAGUACAUGAGGAUCACCCAUGUGGUUCGUCCG | 76.7 | 363 | – | –
10 | AAAAAACAUGAGGAUCACCCAUGUUAGGAUAUCCUGCAGAAAAAAAAAAAAAACUGCAGGAGAAGGAGCAAGGA | 90 | 104 | – | –
11 | GGAUAGGACAGAGGAUAUACGGCUAGGAGAUACUAGCCACUAUUCCUCACAUGAGGAUCACCCAUGUAGAAGGCUGUCCUAUCG | 16.9 | 109 | – | –
12 | UGUCCAUAGCAGAAGGACAUGUAUAACCAUGAAAACAUGAGGAUCACCCAUGUAGGAUAUGCUAUGGACUAAGAGCGAAAGCUC | 8.57 | 68.8 | – | –
13 | GUAGCACAAACAAAUGUAACAUGAGGAUCACCCAUGUGUUAUGAGGAUAUGGAUGUGAAGUUAAUCCAGAAGGCAUUAUGCUAA | – | – | 17.2 | 15.1
14 | UGAUCGAGAGAUCUUAGAUUCUGCAAGGAUAUGCAAGAGUUGCGCUUUACAUGAGGAUCACCCAUGUAGAAGGUGUAGAGUCUA | 6.27 | 6.62 | – | –
15 | GGUCUGACAUAAGGAUAUGCUCAGGAAUACUGAGCAGAAGGUAUGUGAAAACAUGAGGAUCACCCAUGUGAUCAAUACAGACCA | – | – | 18 | 20.9
16 | AAACACGGACAUGAGGAUCACCCAUGUGGCGAAAGCCUAACUAGAAGGCAGUAUGCAAAGCAUUCUGAGGAUAUGGGUUCCGUG | – | – | 188 | 18.1
17 | UUACUCAUGUAAGGAUAUGCAGCCGUUUCGGCUGCAGAAGGUACUAUAAUACAUGAGGAUCACCCAUGUCUUUUUAAUUUUUAU | – | – | 88.7 | 40.4
18 | GGACGUCACAUUAACAUGAGGAUCACCCAUGUCUAUAGACAUGAGGAUAUGGAUCCUAAUUGGAUCCAGAAGGCAUGGACGUCC | – | – | 787 | 46.3
19 | UGGUUGGGAGGAUAUCCAAUAUAUGACAUGAGGAUCACCCAUGUUUCCACUCGUACCUCCGGAGAAGGCCCUUCCU | 22.8 | 21.6 | – | –
20 | AAAAACGGAGGAUAUACAAAAAAAAAAAAAAAAAAAAUGGGACAUGAGGAUCACCCAUGUAGAAGGCCGAAAAA | 72 | 164 | – | –
21 | AACACGCUAACAAGCGACAUGAGGAUCACCCAUGUAAGGACACAGGAUAUCCGGAGUCAUAGGCCGGAGAAGGGUGAUCCUACC | – | – | 33.4 | 19.7
22 | GCCAUCACAUGAGGAUAUGCUCGGGUUUCCCGAGCAGAAGGCAUGUCAUAGGACAUGAGGAUCACCCAUGUAGUUAAGAUGGCA | – | – | 507 | 17.1
23 | UAAUUGUGAGGAUAUUCGUAGUUCACGGAGACGUGAAUUACGGAGAAGGCACAUGAGGAUCACCCAUGUUCCUU | 17.8 | 84.8 | – | –
24 | CUUUUGUGAGGAUAUUAGUAGUAAAUAAAUAAAAUUACUACUGAGAAGGCACAUGAGGAUCACCCAUGUUUCUC | 32.4 | 284 | – | –

Row | Sequence | apparent Kd [1] [nM] | apparent Kd [2] [nM] | apparent Kd [3] [nM] | apparent Kd [4] [nM]
25 | GGUGCGUUUGUGAGGAUAUGCUGGUCCUUGGUUCGGCAGAAGGCACAUGAGGAUCACCCAUGUGGUGUCGUACC | 16.7 | 48.8 | – | –
26 | GAUGUUCUGGUCAGGAUAUGCAUCCGUCGGCCGGAGCAGAAGGGACAUGAGGAUCACCCAUGUGCGGGUACAAA | 38.7 | 38.3 | – | –
27 | AAAUUUAACGAAGGAUAUGGUUACAUGAGGAUCACCCAUGUAUAUUUUGUGAUCUUGUUUAAGUUCCAGAAGGUCGUAUACAUA | 74.1 | 294 | – | –
28 | ACAUCGUGAGACAUGAGGAUCACCCAUGUGUGAUAGUGGGCACAGGAUAUCCAGACUUGGAAUCUGGAGAAGGGUGAUCGUUAA | – | – | 86.7 | 129
29 | GGGUACAUCGGAGGAUAUCAUGUAAAUACAUGAGGAUCACCCAUGUCGAUGGAGACAUCGGAAAUUGAGAAGGCCGAUGUACCG | – | – | 16.9 | 4.87
30 | AGGUGACAUGAGGAUCACCCAUGUCAGGAUAUAUACACCGCCGGCGUGAAGCCGACGGAUAGAAGGGACAAAAU | 16.6 | 21.6 | – | –
31 | UUGUUUUUUGAGGAUAUGCGACGUUUUUUCGUCGUAGAAGGCGAUACAUGAGGAUCACCCAUGUUUAUGGGCAU | 124 | 169 | – | –
32 | UGCCGCAACAACGCGGCGUCACAUGAGGAUCACCCAUGUUCACAGGAUAUGCGAUAGCCAACGAAGCAGAAGGGUGAUUACUUA | – | – | 53.7 | 219
33 | UUGAAGAUAGGAUAUACGAGGAGAGGAGAGAGAAGGUGAGGACAUGAGGAUCACCCAUGUAGAAGGAUCAGGAA | 81.5 | 62.5 | – | –
34 | GGAUGACAUAGUCAUCCUUAACGAACAUGAGGAUCACCCAUGUAGGAUAUGCUACUCAAAGAGUAGCAGAAGGACAUGUGUCUU | 27.2 | 157 | – | –
35 | AACUGACAUGAGGAUCACCCAUGUCAGGAUAUGACUUGACGAAAUAAAACACGUCAUGUCAGAAGGGACAUGAA | 17.4 | 15.2 | – | –
36 | GGUGGUCCUGUUACAUGAGGAUCACCCAUGUGAGGGCCACGUAGAAGGACCCAGAACUCCUUUGGGUAGGAUAUAUGGGCCUUC | 4.78 | 5.97 | – | –
37 | ACCAUUUACUAAUCGUCUAUACAUGAGGAUCACCCAUGUUAUGAGGAUAUCGUCGUGAAACACGACGAGAAGGCAUAGCAUUCG | 32.2 | 132 | – | –
38 | AAACAGUACGAGAAGGGCUACAUGAGGAUCACCCAUGUAGACGGUCGUGUGGCAGGAUAUCGAACACACCCAAAACGGUGCGUU | 5.9 | 7.43 | – | –
39 | CCGUAAAAUGGAGGAUAUGGAGCCUUAUUGGCUCCAGAAGGUCAUAAAACAUGAGGAUCACCCAUGUCGGCGGUCAAUAGACCG | – | – | 47.9 | 20.2
40 | CGCACUAUACAUGAGGAUCACCCAUGUUAAUAUGAGAUAGUCAGAAGGCAUUGUAUGAGAAAUUAUGAGGAUAUGAAUAGUGCG | – | – | 106 | 32.8
41 | UUGAAUUAUAAGGAUAUGGGAGUCGAUAGACACCCAGAAGGUAUAACAUGAGGAUCACCCAUGUGUCCUAUCUU | 22.2 | 23.4 | – | –
42 | GACAUGGUCUAGAAGGCCUAUCUAUUUAAGUACGAUUUAGAACAGCAUAGGAGGAUAUGGCUAACAUGAGGAUCACCCAUGUUC | – | – | 49 | 23.3
43 | ACUUUAGUAUCACAUGUAUUACAUGAGGAUCACCCAUGUUACUAGGAUAUGUAUUAGAAUUUACAACAGAAGGAGUUAAUUUGU | 7.92 | 7.59 | – | –
44 | UGAUAACAUGUAGGAUAUGCAGCAUUGACCACUGCAGAAGGACAUGAGGAUCACCCAUGUAUCCAUACUAUGGGAUCACGCAAU | 24 | 85.5 | – | –
45 | CCGUGAAGGACAGGAUAUGGACAUGAGGAUCACCCAUGUACAUGGGAAUAUAUACUGAAUUUAUACUAGAAGGGUUACAUAAAU | 21.8 | 19.4 | – | –
46 | GUAGGGUCAGGAUAUACUGGCUGAGGGAUGUAUUGUAGUUGGUAGAAGGGACAUGAGGAUCACCCAUGUAAGUA | 35.4 | 34 | – | –
47 | UCCUCGAUGUAGAAGGCCGCGUCCGGCUCACGCGGAGGAUAUACAUGAGGAUCACCCAUGUGUCUGUGCCUUAUAUGGUACGGA | 111 | 10.5 | – | –
48 | UCUCUUCUGUAGAAGGCCCGACUUGUGAAGACAACAAUGCUAUAGAAGUAGGGAGGAUAUACAUGAGGAUCACCCAUGUAGGAA | 11.6 | 29.3 | – | –
